This is a sample that favours compounds with a hit; in the whole collection about 1.4% have one here.
FXIIa inh = inhibitors of human coagulation factor XIIa; P00748; inhibition, % at 5 µM; 220,000 compounds, 0.3% hits; purified FXIIa, Boc-QGR-AMC fluorogenic substrate, 2 h; AID 800; in the data active = inhibition above about 40%;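 also: 0% = enzyme with no compound and 100% = blank without enzyme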
KLK5 inh = inhibitors of human kallikrein 5. Q9Y337. recombinant hK5, fluorogenic AMC substrate cleavage. inhibition, % at 5 µM. 210,000 compounds, 0.59% hits;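 active = inhibition of 40% or more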;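 also: 0% = enzyme controls without compound and 100% = no-enzyme blanks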
Target sequence (Q9Y337 67-293 limits assumed): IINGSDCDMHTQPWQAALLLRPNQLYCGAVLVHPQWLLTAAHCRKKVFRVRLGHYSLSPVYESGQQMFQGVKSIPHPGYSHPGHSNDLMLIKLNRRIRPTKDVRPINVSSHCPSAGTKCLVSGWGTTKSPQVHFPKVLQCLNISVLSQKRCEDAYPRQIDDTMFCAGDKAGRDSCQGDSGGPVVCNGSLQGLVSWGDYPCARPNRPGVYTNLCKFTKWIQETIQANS
m-calpain inh = blocks pig calpain II enzyme activity. purified calpain II, fluorogenic peptide substrate, 30 min. inhibition, % at 16 µM. 220,000 compounds, 0.37% hits. AID 1236;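 active = inhibition above about 50%, limit read from the data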
Thrombin inh = thrombin (human) inhibition. alpha-thrombin, Boc-VPR-AMC fluorogenic substrate cleavage. inhibition, % at 5 µM. 220,000 compounds, 0.26% hits;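 active = inhibition at or above 40%; inactive = inhibition below 40%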;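 also: 0% = enzyme with no compound and 100% = wells without enzyme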
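Material: Human alpha-thrombin protein | Buffer or medium: pH 7.5 Tris-saline with Tween 20 | Reagent: Boc-VPR-AMC substrate, 15 µM final | Schedule: Reaction at ambient temperature | Detection: AMC fluorescence at 355 nm excitation and 460 nm emission | Evaluation: Percent inhibition scaled between no-compound controls and no-enzyme blanks | Controls: no-compound enzyme wells and no-enzyme blanks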
FXIa inh 1536 = factor XIa (human) inhibition; P03951; purified FXIa, Boc-Glu-Ala-Arg-AMC fluorogenic substrate; inhibition, % at 5 µM; 220,000 compounds, 0.14% hits; AID 798;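 active = inhibition of at least 40%; inactive = inhibition below 40%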;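 also: fluorescence of freed AMC excited at 355 nm; 0% = enzyme without compound and 100% = no enzyme blank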
Numbers without * were called inactive; . = not tested or not shown.

SMILES	FXIIa inh	KLK5 inh	m-calpain inh	Thrombin inh	FXIa inh 1536
Cc1ccccc1OCC(=O)Nc1sc(C(=O)Nc2cccc(C)c2C)c(C)c1C#N	13	45*	16	5	-1
C=CCNc1cnn(-c2ccc(C)cc2)c(=O)c1Sc1ccc(C)cc1	-2	-21	65*	2	-5
CC(=O)c1ccc(N2C(=O)C3C(C2=O)C(C(=O)c2ccc(Cl)cc2)N2CCCC32)cc1 (centres undefined)	8	42*	-160	9	12
Cc1ccccc1CSc1nc(C(C)(C)C)cc(=O)[nH]1	11	-3	-22	6	-2
Oc1cccc(-c2nc3ccccc3s2)c1	12	63*	-3	104*	14
C=CCN(CC=C)c1ccc(N2C(=O)C3CCCCC3C2=O)cc1[N+](=O)[O-] (centres undefined)	7	.	38	1	2
CC(=O)Nc1ccc(Nc2ccc(S(=O)(=O)C(F)(F)F)cc2[N+](=O)[O-])cc1	1	-2	55*	-16	-8
CCOc1ccccc1C(=O)N1c2ccccc2Sc2ccccc21	9	-9	55*	-2	-5
CCOc1ccc(-c2nc(CCl)cs2)cc1OC	-4	-13	-111	-3	-5
Cc1ccc(NC(=O)N(CCC#N)Cc2ccccc2)cc1	3	-7	-6	-2	-4
COc1ccc(/C=N/OCC(=O)Nc2ccc3c(c2)OCO3)c(OC)c1	14	2	56*	-1	5
O=C(Cn1nc(C(F)F)cc1C(F)F)NNC(=S)Nc1ccc(F)cc1	-17	-223	11	50*	-4
Cc1onc(-c2c(Cl)cccc2Cl)c1-c1nc2cc(Cl)ccc2c(=O)o1	4	1	-10	0	5
CCn1c(SCC(N)=O)nnc1C(C)C	8	-1	-27	97*	-2
CCOCCn1c(-c2ccc(OC)cc2)nc2ccccc21	54*	42*	9	19	18
Cn1c(SCC(=O)Nc2ccccc2)nnc1-c1ccc2nonc2c1	11	1	17	0	-3
Cc1ccc(NC(C)C(=O)N/N=C/c2c[nH]c3ccccc23)cc1 (centres undefined)	19	-5	1	-1	14
CCC(=O)c1ccccc1OCCSc1nc(C)cc(=O)[nH]1	0	146*	-12	2	-2
NNc1nc2c(F)cc(F)cc2s1	0	-18	22	-7	-6
Cc1cccc(NC(=O)CC2C(=O)NC3CCCCC3N2C(=O)c2ccccc2Cl)c1 (centres undefined)	-4	-3	-3	-14	-5
COc1cc(NC(=S)NCCC(c2ccccc2)c2ccccc2)cc(OC)c1	10	-8	5	-3	6
COc1cccc(CNC(=O)C2CCC(CNS(=O)(=O)c3cccc4nsnc34)CC2)c1 (centres undefined)	9	1	-5	2	1
Cc1ccc(-c2nc(CS(=O)(=O)CC(=O)N3CCCCCC3)c(C)o2)cc1	8	1	14	-2	0
CC(C)c1ccc(-c2noc(C3CCCN(C(=O)c4ccc(F)cc4F)C3)n2)cc1 (centres undefined)	3	-10	77*	61*	-10
CC(=O)C1=C(C)OC(N)=C(C#N)C1c1ccncc1 (centres undefined)	7	1	1	-4	-22
SMILES	FXIIa inh	KLK5 inh	m-calpain inh	Thrombin inh	FXIa inh 1536
O=C(Nc1ccc(F)cc1)C1C(c2ccccc2)C1(Cl)Cl (centres undefined)	26	-2	29	-5	21
O=C(N=Nc1c(O)[nH]c2ccc([N+](=O)[O-])cc12)c1cc(-c2ccccc2Cl)nc2ccccc12	6	-93	69*	6	6
COc1ccccc1NC(=O)c1ccc(S(=O)(=O)N2CCOCC2)cc1	15	-2	15	1	0
CCN=C1S/C(=C\c2sccc2C)C(=O)N1CC	9	13	16	-4	1
COC(=O)c1ccccc1NC(=O)CCCn1nc([N+](=O)[O-])cc1C	8	-2	-8	-6	2
Cc1nonc1OC(C)CNCCNc1ccc([N+](=O)[O-])cc1 (centres undefined)	43*	8	-14	2	-10
S=C(NCC1CCCO1)Nc1ccc(Nc2ccccc2)cc1 (centres undefined)	25	40*	29	-3	29
CC(=O)Cc1nsc(NC(=O)c2cccc(F)c2)n1	21	52*	18	0	25
Cc1cc(C)n(-c2nnc(C)n2/N=C/c2ccco2)n1	16	-4	-11	1	9
Cc1ccc(N2C(=O)N(CC(=O)C(C)(C)C)c3ccccc3S2(=O)=O)cc1	2	-6	3	-9	0
CN1CCN(C2=CC3=CC(=C(C#N)C#N)CCC3CC2)CC1 (centres undefined)	11	4	46	5	0
Cn1ncc(Oc2ccc([N+](=O)[O-])cc2)c(Cl)c1=O	42*	71*	8	-1	25
COc1ccccc1C(=O)C1Nc2ccccc2-c2nnc(SC)nc2O1 (centres undefined)	19	-23	-10	2	9
CC(C)(C)NC(=O)c1cccc(NC(=O)c2ccc(NC(=O)c3ccco3)cc2)c1	5	0	24	-2	-8
Cn1c(NC2CCCCC2)c(N=O)c(=O)n(C)c1=O	-1	-17	6	1	-6
O=C1C2CCCCC2C(=O)N1c1ccc(NC2CCN(Cc3ccccc3)CC2)c([N+](=O)[O-])c1 (centres undefined)	2	-4	84*	-2	-3
CCCn1c(=S)[nH]c2cc(C(=O)N3CCN(c4ccccc4OC)CC3)ccc2c1=O	12	-10	-12	-1	4
Cc1ccc(C(=O)Nc2ccc3c(c2)CCC3)o1	23	84*	26	11	19
Cc1ccc(C2NC(=O)CCC2[N+](=O)[O-])cc1 (centres undefined)	6	0	-24	-3	-2
CCN(CC)C(=N)/C(C#N)=N/Nc1ccc(C)cc1	2	42*	1	-7	-11
CC1CC(C)CN(S(=O)(=O)c2ccc(C(=O)N3CCN(c4ccccc4)CC3)cc2)C1 (centres undefined)	5	40*	7	4	1
CC(C)(C)C(=O)CSc1ncnc2c1cnn2-c1ccccc1	19	24	20	-5	43*
CCC(=O)N1CCN=C1SCc1ccc(Cl)cc1	16	6	5	5	2
CCC(=O)N1CCN(CCN=CC2=C(O)CC(C)(C)CC2=O)CC1	-9	40*	13	17	10
CC(C)(C)c1[nH]c2ccccc2c1/C=N/O	8	32	-10	-2	0
SMILES	FXIIa inh	KLK5 inh	m-calpain inh	Thrombin inh	FXIa inh 1536
O=C(NC(=S)Nc1ccc(S(=O)(=O)Nc2nccs2)cc1)c1ccccc1	-2	-3	19	-6	-12
CC(=O)n1nc(-c2ccccc2)nc1NCc1cccs1	3	-3	-6	97*	-5
O=C(Nc1ccc(F)cc1F)c1ccc(-n2cncn2)nc1	6	-5	37	44*	-3
CCC(=O)n1nc(-c2cccnc2)nc1NCc1ccc(OC)cc1	9	1	18	100*	-1
CCOC(=O)Cn1nc(C)cc1NC(=O)c1cccnc1	8	-7	18	1	-1
O=C(N/N=C/c1cccc(F)c1)c1c(O)c2ccccc2[nH]c1=O	-4	17	-25	45*	-14

Bioassay records from PubChem BioAssay.
